Test results from ChEMBL document CHEMBL1153083, “Antiprotozoal, anticancer and antimicrobial activities of dihydroartemisinin acetal dimers and monomers” (Bioorg Med Chem, 2009).
Activity calls are given as the source filed them. The calls are words filed in the database; no cut-off is given here.

Legend:
SK-OV-3 = experiment: Cytotoxicity against human SKOV3 cells after 48 hrs by neutral red assay; type: functional, cell-based; conditions: sk-ov-3
Method in brief: (§1)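 Cells seeded at 25,000 per well and incubated 24 h, then exposed to samples for 48 h. Viable cells were counted by neutral red, with DMSO as vehicle control. IC50 or TC50 values were derived from logarithmic plots of growth inhibition versus concentration.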

Leishmania donovani = experiment: Antileishmanial activity against Leishmania donovani promastigotes after 48 hrs by alamar blue assay; type: functional, organism-based; conditions: for IC50: read-out: IC50
BT-549 = experiment: Cytotoxicity against human BT549 cells after 48 hrs by neutral red assay; type: functional, cell-based; method in brief: as §1
Nakaseomyces glabratus = experiment: Antifungal activity against Candida glabrata ATCC 90030 by modified CLSI/NCCLS method; type: functional, organism-based
KB = experiment: Cytotoxicity against human KB cells after 48 hrs by neutral red assay; type: functional, cell-based; method in brief: as §1
[1] = Selectivity index, ratio of TC50 for african green monkey (Cercopithecus aethiops) Vero cells to IC50 for Plasmodium falciparum D6; type: toxicity, cell-based
Staphylococcus aureus [2] = experiment: Antibacterial activity against Staphylococcus aureus ATCC 29213 by modified CLSI/NCCLS method; type: functional, organism-based
Cryptococcus neoformans = experiment: Antifungal activity against Cryptococcus neoformans ATCC 90113 by modified CLSI/NCCLS method; type: functional, organism-based
Plasmodium falciparum [3] = experiment: Antiplasmodial activity against Plasmodium falciparum D6 infected in RBCs by parasitic LDH release assay; type: functional, organism-based
Method in brief: (§2)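 Infected erythrocytes at 2% parasitemia and 2% hematocrit, in RPMI 1640 with 10% human serum and amikacin 60 μg/mL, were exposed to serial dilutions under N2/O2/CO2 (90:5:5) at 37°C for 72 h. LDH was read with Malstat reagent (30 min), then NBT/PES in the dark (60 min), stopped with 5% acetic acid, at 650 nm. IC50 came from percent growth dose-response curves.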

Candida albicans = experiment: Antifungal activity against Candida albicans ATCC 90028 by modified CLSI/NCCLS method; type: functional, organism-based
[4] = (§3) Toxicity against african green monkey Vero cells after 48 hrs by neutral red assay; type: cell-based; conditions: chlorocebus sabaeus, Vero cells; read-out: TC50; method in brief: as §1
Pseudomonas aeruginosa = experiment: Antibacterial activity against Pseudomonas aeruginosa ATCC 27853 by modified CLSI/NCCLS method; type: functional, organism-based
[5] = Toxicity against african green monkey Vero cells; type: cell-based; conditions: chlorocebus sabaeus; method in brief: as §1
Plasmodium falciparum [6] = experiment: Antiplasmodial activity against Plasmodium falciparum W2 infected in RBCs by parasitic LDH release assay; type: functional, organism-based; method in brief: as §2
Pichia kudriavzevii = experiment: Antifungal activity against Candida krusei ATCC 6258 by modified CLSI/NCCLS method; type: functional, organism-based
[7] = system: Mycobacterium intracellulare; experiment: Antibacterial activity against Mycobacterium intracellular ATCC 23068 by Franzblau method; type: functional, organism-based
Escherichia coli = experiment: Antibacterial activity against Escherichia coli ATCC 35218 by modified CLSI/NCCLS method; type: functional, organism-based
Staphylococcus aureus [8] = experiment: Antibacterial activity against methicillin-resistant Staphylococcus aureus ATCC 43300 by modified CLSI/NCCLS method; type: functional, organism-based
[9] = Selectivity index, ratio of TC50 for african green monkey (Cercopithecus aethiops) Vero cells to IC50 for Plasmodium falciparum W2; type: toxicity, cell-based
Aspergillus fumigatus = experiment: Antifungal activity against Aspergillus fumigatus ATCC 90906 by modified CLSI/NCCLS method; type: functional, organism-based
[10] = Toxicity against pig LLC-PK11 cells after 48 hrs by neutral red assay; type: cell-based, Sus scrofa; conditions: for CC50 at 48 h: LLC-PK11 cells, read-out: TC50; for TC50: llc-pk11, 48 h; method in brief: as §1
SK-MEL = experiment: Cytotoxicity against human SK-MEL cells after 48 hrs by neutral red assay; type: functional, cell-based; method in brief: as §1
Vero = experiment: as §3; type: cell-based; conditions: chlorocebus sabaeus, vero, 48 h; method in brief: as §1
[11] = Homo sapiens, BT-549, 48 h, read-out: IC50
[12] = Homo sapiens, KB, 48 h, read-out: IC50
[13] = Mycobacterium intracellulare, ATCC 23068, read-out: IC50
[14] = Homo sapiens, SK-MEL, 48 h, read-out: IC50
[15] = Nakaseomyces glabratus, ATCC 90030, read-out: IC50
[16] = Candida albicans, ATCC 90028, read-out: IC50
[17] = Aspergillus fumigatus, ATCC 90906, read-out: IC50
[18] = Pichia kudriavzevii, ATCC 6258, read-out: IC50
[19] = Escherichia coli, ATCC 35218, read-out: IC50

| Structure (SMILES) | IC50 (SK-OV-3) | IC90 (Leishmania donovani; Leishmania donovani, 48 h) | IC50 (Leishmania donovani; Leishmania donovani, 48 h) | selectivity ratio [1] | IC50 (Staphylococcus aureus [2]) | IC50 (Cryptococcus neoformans) | IC50 (Plasmodium falciparum [3]) | IC50 (Candida albicans) | IC50 (Pseudomonas aeruginosa) | CC50 [5] | IC50 (Plasmodium falciparum [6]) | IC50 (Staphylococcus aureus [8]) | selectivity ratio [9] | IC50 (Aspergillus fumigatus) | CC50 at 48 h [10] | IC50 [7] | IC50 (BT-549; bt-549) | IC50 (KB; kb) | TC50 (Vero) | IC50 (SK-MEL; sk-mel) | also measured |
| --- | --- | --- | --- | --- | --- | --- | --- | --- | --- | --- | --- | --- | --- | --- | --- | --- | --- | --- | --- | --- | --- |
| C[C@H]1[C@@H](OCC[C@@H](CO[C@H]2O[C@@H]3O[C@@]4(C)CC[C@H]5[C@H](C)CC[C@@H]([C@H]2C)[C@@]35OO4)O[C@H]2O[C@@H]3O[C@@]4(C)CC[C@H]5[C@H](C)CC[C@@H]([C@H]2C)[C@@]35OO4)O[C@@H]2O[C@@]3(C)CC[C@H]4[C@H](C)CC[C@@H]1[C@@]24OO3 | Not Active | 44.2 µM | 5 µM | 18 | Not Active | 16.6 µM | 0.298 µM | Not Active | Not Active | 5.25 µM | 0.243 µM | Not Active | 22 | Not Active | 0.07 µM |  |  |  |  |  | IC50 (BT-549; [11]): 0.06 µM; IC50 (Nakaseomyces glabratus): Not Active; IC50 (KB; [12]): 0.11 µM; CC50 at 48 h [4]: > 1.1 µM; IC50 (Pichia kudriavzevii): Not Active; IC50 [7, 13]: > 22.1 µM; IC50 (Escherichia coli): Not Active; IC50 (SK-MEL; [14]): 0.24 µM |
| C[C@H]1[C@@H](OC[C@@H]2O[C@@H]2CO[C@H]2O[C@@H]3O[C@@]4(C)CC[C@H]5[C@H](C)CC[C@@H]([C@H]2C)[C@@]35OO4)O[C@@H]2O[C@@]3(C)CC[C@H]4[C@H](C)CC[C@@H]1[C@@]24OO3 (relative stereo) | Not Active | 47.1 µM | 3.9 µM | > 164 | Not Active | 31.4 µM | 0.0455 µM |  |  | > 7.47 µM | 0.0471 µM | Not Active | > 159 |  | 0.68 µM | Not Active |  |  |  |  | IC50 (BT-549; [11]): 0.3 µM; IC50 (Nakaseomyces glabratus; [15]): > 31.4 µM; IC50 (KB; [12]): 0.47 µM; IC50 (Candida albicans; [16]): > 31.4 µM; CC50 at 48 h [4]: > 1.57 µM; IC50 (Pseudomonas aeruginosa; Pseudomonas aeruginosa, ATCC 27853, read-out: IC50): > 31.4 µM; IC50 (Pichia kudriavzevii): Not Active; IC50 (Escherichia coli): Not Active; IC50 (Aspergillus fumigatus; [17]): > 31.4 µM; IC50 (SK-MEL; [14]): 0.22 µM |
| C[C@H]1[C@@H](OCC(=O)CO)O[C@@H]2O[C@@]3(C)CC[C@H]4[C@H](C)CC[C@@H]1[C@@]24OO3 | Not Active | 112 µM | 25.8 µM | > 1700 | Not Active | 6.48 µM | 0.0079 µM |  | Not Active | > 13.3 µM | 0.007 µM | Not Active | > 1900 | Not Active | 20.8 µM | Not Active | Not Active | Not Active | Not Active | Not Active | IC50 (Nakaseomyces glabratus): Not Active; IC50 (Candida albicans; [16]): > 56.1 µM; IC50 (Pichia kudriavzevii; [18]): > 56.1 µM; IC50 (Escherichia coli): Not Active |
| C[C@H]1[C@@H](OC[C@@H](O)[C@@H](O)CO[C@H]2O[C@@H]3O[C@@]4(C)CC[C@H]5[C@H](C)CC[C@@H]([C@H]2C)[C@@]35OO4)O[C@@H]2O[C@@]3(C)CC[C@H]4[C@H](C)CC[C@@H]1[C@@]24OO3 (relative stereo) | Not Active | 22.9 µM |  | > 1080 |  | 1.22 µM | 0.0067 µM |  | Not Active | > 7.26 µM | 0.0052 µM | Not Active | > 1400 |  |  | Not Active | Not Active | Not Active | Not Active | Not Active | IC50 (Candida albicans; [16]): 6.11 µM; IC50 (Escherichia coli; [19]): 15.3 µM; IC50 (Aspergillus fumigatus; [17]): 30.5 µM; TC50 [10]: Not Active |
| C[C@H]1[C@@H](OC/C=C\CO)O[C@@H]2O[C@@]3(C)CC[C@H]4[C@H](C)CC[C@@H]1[C@@]24OO3 | Not Active |  | 42.3 µM | > 2160 |  | 0.56 µM | 0.0062 µM | Not Active | Not Active | > 13.4 µM | 0.0076 µM | Not Active | > 1760 | Not Active |  | Not Active | Not Active | Not Active | Not Active | Not Active | IC90 (Leishmania donovani): inactive; IC50 (Escherichia coli): Not Active; TC50 [10]: Not Active |
| C[C@H]1[C@@H](Oc2cccc(N[C@@H]3[C@H](C)O[C@@H]4O[C@@]5(C)CC[C@H]6[C@H](C)CC[C@@H]3[C@@]46OO5)c2)O[C@@H]2O[C@@]3(C)CC[C@H]4[C@H](C)CC[C@@H]1[C@@]24OO3 | Not Active | 62.3 µM | 24.9 µM | > 1290 |  | 0.16 µM | 0.0058 µM | Not Active | Not Active | > 7.41 µM | 0.0059 µM | Not Active | > 1250 | Not Active |  | Not Active | Not Active | Not Active | Not Active | Not Active | IC50 (Escherichia coli; [19]): 8.57 µM; TC50 [10]: Not Active |
| C[C@H]1[C@@H](OCC[C@H](O)CO[C@H]2O[C@@H]3O[C@@]4(C)CC[C@H]5[C@H](C)CC[C@@H]([C@H]2C)[C@@]35OO4)O[C@@H]2O[C@@]3(C)CC[C@H]4[C@H](C)CC[C@@H]1[C@@]24OO3 | Not Active | 9.4 µM | 2.5 µM | > 170 |  | 1.6 µM | 0.0438 µM |  | Not Active | > 7.45 µM | 0.0454 µM |  | > 164 |  | 0.1 µM |  |  |  |  |  | IC50 (BT-549; [11]): 0.08 µM; IC50 (Nakaseomyces glabratus; [15]): > 31.3 µM; IC50 (KB; [12]): 0.16 µM; IC50 (Staphylococcus aureus [2]; Staphylococcus aureus, ATCC 29213, read-out: IC50): 16.5 µM; IC50 (Candida albicans; [16]): 10.2 µM; CC50 at 48 h [4]: > 1.57 µM; IC50 (Pichia kudriavzevii; [18]): > 31.3 µM; IC50 [7, 13]: > 31.3 µM; IC50 (Escherichia coli; [19]): 13.6 µM; IC50 (Staphylococcus aureus [8]; Staphylococcus aureus, ATCC 43300, read-out: IC50): > 31.3 µM; IC50 (Aspergillus fumigatus; [17]): 5.24 µM; IC50 (SK-MEL; [14]): 0.24 µM |
| C[C@H]1[C@@H](OCc2cc(O)cc(O)c2)O[C@@H]2O[C@@]3(C)CC[C@H]4[C@H](C)CC[C@@H]1[C@@]24OO3 | Not Active | 24.6 µM | 5.7 µM | > 560 | Not Active | 18.6 µM | 0.0209 µM | Not Active | Not Active | > 11.7 µM | 0.0207 µM | Not Active | > 567 | Not Active | 2.46 µM |  | Not Active | Not Active | Not Active | Not Active | IC50 (Nakaseomyces glabratus): Not Active; IC50 (Pichia kudriavzevii): Not Active; IC50 [7, 13]: > 49.2 µM; IC50 (Escherichia coli; [19]): 48.6 µM |
